Reference: the EternaBench riboswitch data

Tested on: MS2 coat protein
Assay: apparent Kd, MS2 coat protein; higher = weaker binding; RNA-MaP array; FMN 200 µM where present
In short: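 Each design was made on Illumina sequencing-chip clusters by stalled E. coli RNA polymerase and titrated with SNAP-549-labelled MS2 coat protein from 0.7 or 1.5 nM, doubling to 3 µM, in the absence and then the presence of constant ligand. The buffer was 100 mM Tris-HCl pH 7.5, 80 mM KCl, 4 mM MgCl2, BSA, DTT, yeast tRNA and Tween-20. The apparent Kd is the median of filtered per-cluster fits of binding curves, with green signal normalised to red-channel RNA signal and control-cluster median Fmax.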

[1] = designed as: OFF switch for flavin mononucleotide, no ligand
[2] = ligand present: flavin mononucleotide, designed as: OFF switch for flavin mononucleotide
[3] = designed as: ON switch for flavin mononucleotide, no ligand
[4] = ligand present: flavin mononucleotide, designed as: ON switch for flavin mononucleotide

| Sequence | apparent Kd [1] [nM] | apparent Kd [2] [nM] | apparent Kd [3] [nM] | apparent Kd [4] [nM] |
| --- | --- | --- | --- | --- |
| AGUACCAUGUAGAAGGGAUAUCUGAUUCAGAUAUCAGGAUAUACAUGAGGAUCACCCAUGUAAAUGUACUGCACGAAAGUGCAA | 18 | 37.9 | – | – |
| UAUAUAAUAUUACACAUGAGGAUCACCCAUGUACAUGGGAUAGAGGAUAUACAAAUAUUAGUGGUGUAGAAGGUUAAUAUAUAU | 266 | 71 | – | – |
| UCCUUAAGUUAGGAUAUCGAUUGCUAUAGCAGAUGAGAAGGAGCCACAUGAGGAUCACCCAUGUCCUCACCUAU | 180 | 214 | – | – |
| UUGGACGUCGUAGGAUAUGUAGGAUAUUCCUACAUGAGGAUCACCCAUGUUGACAUUGAAGAAGGACAGAAGGACGAUGUCCAU | – | – | 87.7 | 5.02 |
| AGUAAGAUGCAGAAGGUGUCAGCGAGAGCUGCGACAUGAGGAUCACCCAUGUACCGGUGACGGUACAAGGAUAUGCAUCUUACA | – | – | 882 | 360 |
| GGUGACCUUGUAAGGAUAUCGAAUUUAGAUGAGCACGAGAAGGUACAUGAGGAUCACCCAUGUCUGCGGUAACU | 50.8 | 102 | – | – |
| GCAUGACAAAGUCAUGCAUAACGAACAUGAGGAUCACCCAUGUAGGAUAUGCUACUCAAAGAGUAGCAGAAGGACAUGUGCCUU | 34.2 | 263 | – | – |
| AAAAAACAUGAGGAUCACCCAUGUCAAAAGACAUGAGGAUAUGUACAGACUUCGGUCUGUACAGAAGGCAUGUAAA | – | – | 321 | 30.8 |
| AUUAUUAAGGUAGGAUAUAGUAAAAUAAUUUAAUUAGAAGGAUCUCACAUGAGGAUCACCCAUGUAAGAGGAUCACCCAUGUAU | 10.8 | 9.53 | – | – |
| CAAUGGGCGGUAGGAUAUCCGGUGUUUGGCAAAGGAGAAGGACUCACCAUACAUGAGGAUCACCCAUGUGAAGCGGGUCCUCAA | 8.48 | 10.1 | – | – |
| UGCUAACUGUAGAAGGGUGACAUGAGGAUCACCCAUGUGCACGCGCGAUUUACGGCGCGCGUGCCACAGGAUAUACAGUCGAGU | – | – | 28.3 | 54.4 |
| AUAAAUAAGGAGGAUAUCGUAUCGGAAACGAUACGAGAAGGUCUAACAUGAGGAUCACCCAUGUUCCUCAAUAA | 37.7 | 58.5 | – | – |
| CCACUGUCAGGAUAUCGUGCAUAAACGUUUACAUUUAUGUGCGAGAAGGGACAUGAGGAUCACCCAUGUAAACG | 314 | 515 | – | – |
| UUACUACAUGAGGAUCACCCAUGUCAGGAUAUUGUAUAUACCUUGGAAUACGUGUCUACAAGAAGGGACUAUAU | 23.7 | 22.5 | – | – |
| AAUAUGAGCUGGUCUAAACUCAAAACAUGAGGAUCACCCAUGUAGGAUAUCAGCACGAUAAGUGCUGAGAAGGACAUCCAGCUC | 16.7 | 20.5 | – | – |
| AAAUACCGGUGAGGAUAUUUUUAAUAGAACUUUAUGAUAUACAUGAGGAUCACCCAUGUUACUUUAAAGAAGGCAUCGGAUAAA | 17.5 | 15.8 | – | – |
| CUUAAGGCAGGAUAUGCUUUUUGUGACAUGAGGAUCACCCAUGUGAUGCAGUUUGGGUGUGCAGAAGGGCCUGAGU | 364 | 172 | – | – |
| GUAGAGUAGUGAGGAUAUACGAGUUCGAUAGAACGGCGAUCCAAUAAUACAUGAGGAUCACCCAUGUAGAAGGCACUUCUCUAC | 9.33 | 112 | – | – |
| AAUCCACAUGAGGAUCACCCAUGUGAGGAUAUGAUACUAUGUACUUCGGUACAUAGUAUCAGAAGGCAUAUGAA | 25.3 | 30.4 | – | – |
| GACGUGUGAGGAUAUCCGAUGCCGGUCCGGAAGGUUCGGGUGGAGAAGGCACAUGAGGAUCACCCAUGUGUAAG | 18 | 26.5 | – | – |
| UUAUGUUUUGUAGGAUAUCAUUAGUUAUGUAUUUUAAUUGAAAUUUAGAUAUGAGAAGGACAUUUACAUGAGGAUCACCCAUGU | 17.4 | 11.1 | – | – |
| UCUAUGAAGAUUCGUCAAUACAGUUAGGAUAUGAGAUACAUGAGGAUCACCCAUGUGCAUGUGGAUUAGAAGGAACAAUUAUCU | 33.2 | 30.8 | – | – |
| AAGCCACAUGAGGAUCACCCAUGUAUUUGACAGCGAGGAUAUGGGCCGCCAUGACGAGCACCAGAAGGCGCUGGUA | – | – | 20.9 | 16.3 |
| GGAGCCGGCACUGAGGAUAUUCAUAUUAAAACAUGAGGAUCACCCAUGUAGGCCAGAAGGCCUUGGGAGAAGGCAGGUCGACUCG | – | – | 406 | 28.9 |
| CUAUCGAGGUCACUCGUUAUCACACCAGAAGGGACGGAGGCACAUGAGGAUCACCCAUGUCCUAGUCAGGAUAUGGGUGAGUAG | – | – | 25.6 | 5.16 |
| AGACGGAGCUGAGGAUAUAACAUGAGGAUCACCCAUGUAAGUCUCCAGGAAACUGGAGACAAAUGUUAGAAGGCAGCUCCGUCA | 39.8 | 51.2 | – | – |
| UUGGACGUCGUAGGAUAUGUAGGAUAUUCCUACAUGAGGAUCACCCAUGUUGACAUGGAAGAAAGACAGAAGGACGAUGUCCAU | – | – | 325 | 8.48 |
| GGAUGACAAAGUCAUCCAAUACGAACAUGAGGAUCACCCAUGUAGGAUAUGCAACUCAAAGAGUUGCAGAAGGACAUGUGUCUU | 28.9 | 128 | – | – |

| Sequence | apparent Kd [1] [nM] | apparent Kd [2] [nM] | apparent Kd [3] [nM] | apparent Kd [4] [nM] |
| --- | --- | --- | --- | --- |
| AGAAACUACGAGAAGGACAUGUGGUCCUUCAGAAACAUGAGGAUCACCCAUGUAGGAUAUCGUAGUUUCAGGAUCGUGAGAUCA | 54.4 | 20.8 | – | – |
| UUAUGAUAGAUAGGAUAUACAUUGGAUUUAAAAGUAGAAGGAUCAAGUGGGAAAUGAACAUGAGGAUCACCCAUGUAAUAGGUU | – | – | 109 | 78.6 |
| GGUGAGCAAGGAUAUACAUGAGGAUCACCCAUGUGAGAUGCGCAGGGCCCGAUGAUAGGUAGAAGGUGCGUCAC | 34.5 | 72.8 | – | – |
| AGUUGGCGAGGAUAUACAUGAGGAUCACCCAUGUGAGAGAUACUAGUGAGGUCGAUUAGUAGAAGGCGCUGACA | 31.1 | 439 | – | – |
| AACCUAUUACAGAAGGCCAGCUACAUGAGGAUCACCCAUGUCGAGUCAUGGAGGAUAUGUAGUAAUUUGCACGCGGGCGAGCAC | – | – | 59.7 | 7.05 |
| UAUUUUAACUAAGGAUAUCUAUAAUAAUUUGAAACAUGAGGAUCACCCAUGUUCAUGGGUUUUUAAGAGAAGGUAGAUGAAUAA | – | – | 59.8 | 26.1 |
| UAUUAGUAAGGAUAUCUCGUCAUGGACGUGAGUCCAUGACGAGAGAAGGUACAUGAGGAUCACCCAUGUUCAUU | 15.9 | 18.3 | – | – |
| AAAAUAAGUGUGAGGAUAUGCUGGUCCUUGGAUCAGCAGAAGGCACAUGAGGAUCACCCAUGUAAUAUAUUUAU | 84.7 | 295 | – | – |
| CUGAGGUCAGGAUAUGCAUGGCGGGACUUGCGUCGUGGCGUGGAGAAGGGACAUGAGGAUCACCCAUGUGGAGU | 79 | 54.2 | – | – |
| AAAAAGUAAGGAUAUCGGCGGCGGCGGAGGCGGCGGCGGCUCGAGAAGGUACAUGAGGAUCACCCAUGUAAAAA | 29.2 | 15.3 | – | – |
| CCACGUCACAUGAACAUGAGGAUCACCCAUGUAAAUUCUCAUGAGGAUAUGGAUCCUAAUUGGAUCCAGAAGGCAUGGACGUGG | – | – | 842 | 348 |
| CCUAGUUGGUAAGGAUAUCCUACACUAUUCUGACCCGUGCAAGCUACAUGAGGAUCACCCAUGUGGGAGAAGGUGCGUCAACAU | 10.1 | 10.2 | – | – |
| UAGGACUACGUAGGAUAUGUAGUAGAUUACUACAUGAGGAUCACCCAUGUAAGCAUGUGAUUAGGACAGAAGGACGUGGUAAAU | – | – | 24.8 | 8.91 |
| GUCCUUUCUGAGGAUAUUAUCCUUUCCGAUUGAUAAGAAGGCAGUACAUGAGGAUCACCCAUGUGGGUUGUCUG | 29.8 | 38.3 | – | – |
| GAUCACUGAGGAUAUACGCAGAUACAAAGUAUCUGAUUGUGACAUGAGGAUCACCCAUGUAGAAGGCAGAGGUC | 37.2 | 124 | – | – |
| GGCAGAUUCCACAUGAGGAUCACCCAUGUGCUCUUCCGGGCACAGGAUAUCCGCAGUGGUUUCUUGGAGAAGGGUGCUGAUUAA | – | – | 26.8 | 42.4 |
| UUCGCUAAGGUGUAGCGAGACUUGCAAGAAGGGUGAAGAACAUGAGGAUCACCCAUGUAAGCCUUACAGGAUAUUGCUUGACGA | – | – | 106 | 36.4 |
| AACUCACAUGAGGAUCACCCAUGUGAGGAUAUAUAAAUAUAUAUGUUAUUAUAUAUUUAUAGAAGGCGCGUGAU | 44.1 | 46.9 | – | – |
| UGGUCAACAUCAGGAUAUUAACAUGGGCUACACUAAGAAGGGAUAAUGAAAUACGAACUAAACGCACAUGAGGAUCACCCAUGU | – | – | 34.4 | 25 |
| GUAAAUCAUGUAGGAUAUGCAUGGCGAAGCUACGCAGAAGGACAUGAGGAUCACCCAUGUCUGUCCGUCUGCGAACAGACGGAC | 23.4 | 174 | – | – |
| CUUUUGUGAGGAUAUUAGUAGUAAAUAAAUAAAAUUACUACUUAGAAGGCACAUGAGGAUCACCCAUGUUCCUC | 26.9 | 219 | – | – |
| AUGGUUGUCGUAGGAUAUGUAGGAUAUUCCUACAUGAGGAUCACCCAUGUUCGCAUGGAAGAAGGACAGAAGGACGAUGACCAU | – | – | 1150 | 9.7 |
| AAGAACAACCAGAAGGCAAGGCAAACAUGAGGAUCACCCAUGUAAUAUUUGAGGAUAUGGGUUCGACGUGGUCUAAAGUCAGGU | – | – | 120 | 14.1 |
| AAAAAGUGAGGAUAUACAUGAGGAUCACCCAUGUGAAAGUCGAAAAAAAAGACAAGAAGUAGAAGGCACAAAAA | 30.4 | 34.9 | – | – |
| GUUUUUUUUAGUUCAUACUAUAAGAUAGAAGGUGAAAUAUUGACAUGAGGAUCACCCAUGUAAUUCAAGGAUAUGUAGUUACUC | – | – | 34.3 | 22.7 |
| UGUUGUUCAGGAUAUGAUGUAUAAUACAUGAGGAUCACCCAUGUAGAUCCUGAAUUGGCGUCAGAAGGGAAUGUUG | 19.3 | 21.9 | – | – |
| GCUGACGAUGUAGGAUAUCUCGACGAUAAGUCGAGAGAAGGACAUGAGGAUCACCCAUGUAACUCUACGUCAGCGAGGAAACUC | 16.8 | 18 | – | – |
